Assay results as given in publication PMC5034689 (Molecular Metabolism, 2016).

Experiments:
HFD-fed mice = assay: Long-term TNP for protection against DIO; format: in vivo, C57BL6 mice
Outline: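 Male C57BL6 mice, chow-fed to 2 months of age, started HFD together with daily injections (10 mg/kg; vehicle DMSO:Tween 80:water 1:1:8) for 10 weeks, n = 6/group, 23 °C. Body weight was recorded weekly. In week 5, CLAMS ran 36 h acclimatization then 48 h of VO2, VCO2 and locomotor recording. RER = VCO2/VO2, and EE was normalized to lean mass. Week-7 food intake was measured by BioDAQ (2 days acclimatization, 4 days recorded).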

[1] = Plasma protein binding, equilibrium dialysis, summary over species; format: in vitro ADME; settings: human, mouse, rat
Outline: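 Binding was measured by rapid equilibrium dialysis in triplicate, starting at 1 μM drug in the plasma chamber against PBS. Plates were shaken 6 h at 37 °C. Samples were matrix-matched to 1:1 plasma:PBS and quantified by LC-MS/MS. Fraction bound = ([plasma] − [PBS])/[plasma].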

cortical neurons = settings: cited from earlier work
DIO mice = assay: Long-term TNP treatment of DIO mice at thermoneutral temperature; format: in vivo
Outline: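 Following the initial phase, vehicle or test compound was injected for another 8 weeks, n = 6/group. Body weight was recorded weekly. ITT was done at week 4: 5 h fast, human insulin 0.75 U/kg i.p., tail-vein glucometer. At 8 weeks, mice were sacrificed after a 5 h fast. Cardiac-puncture serum was assayed for cholesterol and HDL by a metabolic core.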

[2] = system: human promyelocytic leukemia (HL60) cells; settings: cited from earlier work
[3] = Plasma and tissue availability after a single intraperitoneal TNP injection; format: in vivo, mice
Outline: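 Chow-fed mice received a single i.p. injection (20 mg/kg) in DMSO:Tween 80:water (1:1:8). Plasma levels were followed 1–6 h after dosing. Liver, skeletal muscle, white and brown adipose tissue and brain were collected 6 h after dosing to measure tissue concentrations.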

CYP1A2 = target: T1, CYP1A2 (Homo sapiens, UniProt P05177); assay: CYP450 inhibition in human hepatic microsomes, CYP1A2; format: in vitro ADME; settings: liver microsomes
T1 sequence (P05177 1-516): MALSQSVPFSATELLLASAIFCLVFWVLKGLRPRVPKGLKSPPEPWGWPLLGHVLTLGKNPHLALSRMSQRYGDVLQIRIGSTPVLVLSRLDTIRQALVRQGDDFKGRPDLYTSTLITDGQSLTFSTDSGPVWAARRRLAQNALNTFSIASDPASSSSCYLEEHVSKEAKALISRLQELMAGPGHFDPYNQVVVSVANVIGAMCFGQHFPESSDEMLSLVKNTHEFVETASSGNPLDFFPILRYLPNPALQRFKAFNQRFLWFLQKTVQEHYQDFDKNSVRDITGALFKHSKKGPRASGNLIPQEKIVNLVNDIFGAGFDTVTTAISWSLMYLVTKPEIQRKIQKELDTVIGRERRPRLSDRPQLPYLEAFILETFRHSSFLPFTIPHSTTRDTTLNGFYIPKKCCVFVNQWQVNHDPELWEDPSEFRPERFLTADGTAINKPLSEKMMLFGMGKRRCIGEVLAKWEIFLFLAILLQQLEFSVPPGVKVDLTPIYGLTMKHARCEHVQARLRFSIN

IP6K1-KO mice = assay: Long-term TNP for reversal of DIO in IP6K1-KO mice; format: in vivo
Outline: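 Inbred IP6K1-KO mice (seventh generation) and WT littermates, n = 4/group, received HFD for 8 weeks, then daily injections (10 mg/kg) with continued HFD for 10 weeks. GTT was done at week 5: 5 h fast, glucose 2 g/kg i.p., tail-vein glucometer readings including time 0. After 10 weeks, fat, lean and fluid masses were measured by LF-NMR, and mice were sacrificed after a 5 h fast.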

[4] = 10 mg/kg BW daily, 5th week, CLAMS

## O=[N+]([O-])c1ccc(CNc2nc(NCc3cccc(C(F)(F)F)c3)nc3[nH]cnc23)cc1 [TNP, N6-(4-nitrobenzyl)-N2-(3-(trifluoromethyl)benzyl)-9H-purine-2,6-diamine]
HFD-fed mice; 10 mg/kg BW daily
  Lean mass: unaltered
HFD-fed mice; [4]
  Average RER: unaltered
  Average activity: unaltered
  Energy expenditure (EE): higher EE especially during nighttime
  VO2 consumption: higher VO2 consumption
HFD-fed mice; 10 mg/kg BW daily, 7th week, vs vehicle
  Daily energy intake: similar
HFD-fed mice; 10 mg/kg BW daily, 8th and 9th week
  Glucose disposal following glucose (GTT) and insulin injections (ITT): efficient glucose disposals
HFD-fed mice; 10 mg/kg BW daily, after 10 weeks (injection stopped)
  Body weight gain: 2.9 g
HFD-fed mice; 10 mg/kg BW daily, after 10 weeks of HFD and TNP
  Body weight: 27.8 g
HFD-fed mice; 2 weeks after TNP withdrawal
  Glucose disposal following glucose injection (GTT): efficient glucose disposal
HFD-fed mice; 18-week, eight weeks after TNP withdrawal
  Body weight gain: 19.3 g
HFD-fed mice; 18-week, eight weeks after TNP withdrawal, HFD continued
  Body weight: 44.3 g
HFD-fed mice; four weeks after TNP withdrawal
  Glucose tolerance (GTT): become glucose intolerant
HFD-fed mice; onset of the experiment (before treatment)
  Body weight: 24.9 g
HFD-fed mice; weeks 10 to 18, TNP-withdrawn mice
  Weight gain during the withdrawal period: 16.4 g
[1]
  fraction unbound at 6 h, 1 μM: 0.07 to 0.1
Cortical neurons
  Cytosolic Zn2+ levels: slightly elevates
DIO mice; 30 °C, after 4-weeks of TNP injection
  Glucose disposal following exogenous insulin treatment (ITT): significantly improved
DIO mice; 30 °C, after 8-weeks of injection
  Average decrease in body weight: ~0.7 g
DIO mice; thermoneutral temperature
  Serum levels of total cholesterol and HDL: unaltered at thermoneutral temperature
[2]
  Ca2+ levels: slightly elevates
[3]; mice
  Crossing of the BBB: does not efficiently cross the BBB
[3]; mouse, plasma, ip, 20 mg/kg
  half-life: ~6 h
[3]; single dose 20 mg/kg i.p., chow fed mice, 1–6 h post-treatment
  TNP concentration in plasma: 5 to 10 µM
CYP1A2
  inhibition at 10 μM: 86%
IP6K1-KO mice; 10 mg/kg BW daily, 10 weeks
  TNP mediated weight loss: resistant to Rev-TNP mediated weight loss
  Total fat, lean, and fluid masses: unaltered
IP6K1-KO mice; 10 mg/kg BW daily, after 10-week of treatment
  Body weight: ~33 g
IP6K1-KO mice; after 5 weeks of TNP treatment
  Glucose disposal (GTT): not altered
